Experimental data reported in ChEMBL document CHEMBL1138182, “Structure activity relationships of 5-, 6-, and 7-methyl-substituted azepan-3-one cathepsin K inhibitors” (J Med Chem, 2006).
pIC50, pKi: −log10 of the molar value.

Columns and labels:
Cathepsin K [1] = target: T1, Cathepsin K (Homo sapiens, UniProt P43235); assay: Inhibition of human cathepsin K; conditions: read-out: Ki app
T1 sequence (P43235 whole entry): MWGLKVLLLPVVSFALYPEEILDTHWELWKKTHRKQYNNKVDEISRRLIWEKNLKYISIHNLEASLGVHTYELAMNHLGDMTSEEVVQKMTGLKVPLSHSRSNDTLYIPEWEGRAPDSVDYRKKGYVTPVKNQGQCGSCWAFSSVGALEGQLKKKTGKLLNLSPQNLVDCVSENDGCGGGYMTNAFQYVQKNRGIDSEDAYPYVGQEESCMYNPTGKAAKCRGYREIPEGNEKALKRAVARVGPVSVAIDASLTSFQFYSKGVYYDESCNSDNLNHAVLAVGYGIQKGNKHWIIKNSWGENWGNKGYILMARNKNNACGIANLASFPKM

Cathepsin B = Cathepsin B (Homo sapiens, UniProt P07858); assay: Inhibition of human cathepsin B; conditions: read-out: Ki app
Method in brief: (§1)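 Recombinant human enzyme with fluorogenic substrate, typically Cbz-Phe-Arg-AMC, in 100 mM sodium acetate pH 5.5 with 20 mM cysteine and 5 mM EDTA, at ambient temperature. Enzyme added last to inhibitor plus substrate. AMC fluorescence read at ex 360/em 460. Progress curves at variable inhibitor concentrations were fitted for Ki,app, by competitive velocity equation or slow-binding exponential.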

Osteoclast = assay: Effect on collagen […] in osteoclast bone resorption assay; format: functional, cell-based; conditions: Homo sapiens
Method in brief: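 Human osteoclastoma-derived osteoclasts on bovine cortical bone slices, incubated 48 h with a range of compound concentrations. Type-I collagen C-telopeptide release measured by ELISA.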

[2] = Half life in iv dosed Sprague-Dawley rat; format: ADME, organism-based; conditions: in vivo
Method in brief: (§2)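 Male Sprague-Dawley rats, n = 3, iv/po crossover. Dosed iv as a 1-2 mg/kg 0.5-h infusion through an indwelling femoral vein catheter, then 2-4 mg/kg oral gavage 2 days later. Vehicle: aqueous, <2% DMSO, <20% hydroxypropyl-β-cyclodextrin. Tail-vein plasma sampled at timed intervals, measured by LC/MS/MS (LLOQ 1.0-10 ng/mL). Noncompartmental analysis.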

[3] = Clearance in iv dosed Sprague-Dawley rat; format: ADME, organism-based; conditions: in vivo; method in brief: as §2
[4] = Volume of distribution in iv dosed Sprague-Dawley rat; format: ADME, organism-based; conditions: in vivo, read-out: Vdss; method in brief: as §2
[5] = Oral bioavailability in Sprague-Dawley rat; format: ADME, organism-based; conditions: in vivo; method in brief: as §2
[6] = Protein binding in plasma; format: ADME, cell-free; conditions: rat, read-out: PPB (converted)
Method in brief: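 Rat plasma; binding determined by equilibrium dialysis or ultrafiltration.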

[7] = Permeability in MDCK cells at 10 uM; format: ADME, cell-based, Canis lupus familiaris; conditions: dog, read-out: permeability
Method in brief: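 MDCK cells at passage 60-80, grown in MEM + 10% FBS at 37 °C, 5% CO2, seeded on Transwells and assayed 3 days after seeding. After ~1 h equilibration in HBSS with 25 mM glucose and 25 mM HEPES, 10 µM compound (1% DMSO final) was added apically. Basolateral concentration measured by LC/MS/MS over 3600 s, Papp calculated, duplicates, propranolol and mannitol controls.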

[8] = Permeability in artificial membrane; format: ADME, cell membranes; conditions: PAMPA; read-out: permeability
Cathepsin S = Cathepsin S (Homo sapiens, UniProt P25774); assay: Inhibition of human cathepsin S; conditions: read-out: Ki app
Cathepsin K [9] = target: T2, Cathepsin K (Rattus norvegicus, UniProt O35186); assay: Inhibition of rat cathepsin K; conditions: read-out: Ki app
T2 sequence (O35186 whole entry): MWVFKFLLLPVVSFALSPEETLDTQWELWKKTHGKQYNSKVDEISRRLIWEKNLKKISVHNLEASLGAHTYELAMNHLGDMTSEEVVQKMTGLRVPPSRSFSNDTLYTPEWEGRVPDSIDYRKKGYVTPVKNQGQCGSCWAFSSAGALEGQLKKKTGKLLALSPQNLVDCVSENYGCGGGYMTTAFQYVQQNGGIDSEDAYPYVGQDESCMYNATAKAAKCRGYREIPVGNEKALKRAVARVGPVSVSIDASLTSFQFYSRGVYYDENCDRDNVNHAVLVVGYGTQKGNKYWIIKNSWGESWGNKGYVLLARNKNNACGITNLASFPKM
Method in brief: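 Recombinant enzyme; fluorogenic peptide substrate (typically Cbz-Phe-Arg-AMC) in 100 mM sodium acetate pH 5.5 with 20 mM cysteine and 5 mM EDTA, ambient temperature. Reaction started by adding enzyme to inhibitor plus substrate at variable inhibitor concentrations; AMC fluorescence (ex 360, em 460 nm) followed as progress curves. Ki,app obtained by fitting to the competitive velocity equation or the slow-binding progress-curve equation.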

Cathepsin L2 = target: T3, Cathepsin L2 (Homo sapiens, UniProt O60911); assay: Inhibition of human cathepsin V; conditions: read-out: Ki app; method in brief: as §1
T3 sequence (O60911 whole entry): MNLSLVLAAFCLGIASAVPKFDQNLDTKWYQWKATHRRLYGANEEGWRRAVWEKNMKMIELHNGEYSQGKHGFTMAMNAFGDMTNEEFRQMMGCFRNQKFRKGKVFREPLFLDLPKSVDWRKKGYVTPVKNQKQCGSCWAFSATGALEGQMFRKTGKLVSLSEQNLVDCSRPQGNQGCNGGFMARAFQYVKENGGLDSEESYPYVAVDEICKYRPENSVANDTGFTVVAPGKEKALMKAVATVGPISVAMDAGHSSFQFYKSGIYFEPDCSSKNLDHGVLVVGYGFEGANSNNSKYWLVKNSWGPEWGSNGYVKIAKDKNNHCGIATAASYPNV

[10] = Half life in iv dosed cynomolgus monkey; format: ADME, organism-based, Macaca fascicularis; conditions: in vivo
Method in brief: (§3)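 Cynomolgus monkeys (male, n = 3) in an iv × po crossover. Dosed by 1-h iv infusion of 1-2 mg/kg via temporary saphenous vein catheter, then 2-4 mg/kg oral gavage 7 days later. Vehicle: aqueous <2% DMSO, <20% hydroxypropyl-β-cyclodextrin. Femoral-vein plasma measured by LC/MS/MS, LLOQ 1.0-10 ng/mL. Parameters by noncompartmental methods.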

[11] = Clearance in iv dosed cynomolgus monkey; format: ADME, organism-based, Macaca fascicularis; conditions: in vivo; method in brief: as §3
[12] = Volume of distribution in iv dosed cynomolgus monkey; format: ADME, organism-based, Macaca fascicularis; conditions: in vivo, read-out: Vdss; method in brief: as §3
[13] = Oral bioavailability in cynomolgus monkey; format: ADME, organism-based, Macaca fascicularis; conditions: in vivo; method in brief: as §3

Sequence of Cathepsin S (P25774 whole entry): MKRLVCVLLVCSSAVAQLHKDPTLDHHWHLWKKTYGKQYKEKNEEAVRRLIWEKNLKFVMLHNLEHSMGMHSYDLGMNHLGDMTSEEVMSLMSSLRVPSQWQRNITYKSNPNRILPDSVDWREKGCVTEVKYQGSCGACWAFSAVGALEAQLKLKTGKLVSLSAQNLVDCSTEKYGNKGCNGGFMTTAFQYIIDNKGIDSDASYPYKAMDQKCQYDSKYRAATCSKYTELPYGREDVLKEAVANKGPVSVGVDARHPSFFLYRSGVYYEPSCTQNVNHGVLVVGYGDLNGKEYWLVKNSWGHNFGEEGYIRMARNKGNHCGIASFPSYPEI

Row | Compound | pKi (Cathepsin K [1]) | pKi (Cathepsin B) | pIC50 (Osteoclast) | fraction unbound [6] | Papp at 10 µM [7] [×10⁻⁶ cm/s] | Papp [8] [×10⁻⁶ cm/s] | pKi (Cathepsin S) | pKi (Cathepsin K [9]) | further results
1 | CC(C)C[C@H](NC(=O)c1cc2ccccc2o1)C(=O)N[C@@H]1C(=O)CN(S(=O)(=O)c2ccccn2)CC[C@@H]1C | 11.00 | 7.49 | 7.70 | 0.053 | 55 | 68 | – | – | half-life [2]: 58.5 min; clearance [3]: 80.5 mL/min/kg; Vd [4]: 4.7 L/kg; bioavailability [5]: < 5.4%
2 | CC(C)C[C@H](NC(=O)c1cc2ccccc2o1)C(=O)N[C@@H]1CC[C@H](C)N(S(=O)(=O)c2ccccn2)CC1=O | – | – | – | – | – | – | 6.96 | 6.10 | –
3 | CC(C)C[C@H](NC(=O)c1cc2ccccc2o1)C(=O)N[C@@H]1CC[C@@H](C)N(S(=O)(=O)c2ccccn2)CC1=O | – | – | – | – | – | – | 7.04 | 6.37 | –
4 | CC(C)C[C@H](NC(=O)c1cc2ccccc2o1)C(=O)N[C@H]1C(=O)CN(S(=O)(=O)c2ccccn2)CC[C@H]1C | 7.38 | < 6.00 | – | – | – | – | – | – | –
5 | CC(C)C[C@H](NC(=O)c1cc2ccccc2o1)C(=O)N[C@H]1CC[C@H](C)N(S(=O)(=O)c2ccccn2)CC1=O | – | – | – | – | – | – | 7.38 | 6.17 | –
6 | CC(C)C[C@H](NC(=O)c1cc2ccccc2o1)C(=O)N[C@H]1CC[C@@H](C)N(S(=O)(=O)c2ccccn2)CC1=O [RELACATIB] | – | 7.89 | 7.66 | 0.032 | 47 | 47 | 8.80 | 8.10 | pKi (Cathepsin L2): 10.20; half-life [2]: 109 min; clearance [3]: 19.5 mL/min/kg; Vd [4]: 1.79 L/kg; bioavailability [5]: 89.4%; half-life [10]: 168 min; clearance [11]: 11.7 mL/min/kg; Vd [12]: 0.95 L/kg; bioavailability [13]: 27.6%

Continued, in another order:

Row | pKi (Cathepsin K [1]) | pKi (Cathepsin B) | pIC50 (Osteoclast) | fraction unbound [6] | Papp at 10 µM [7] [×10⁻⁶ cm/s] | Papp [8] [×10⁻⁶ cm/s] | Compound | pKi (Cathepsin S) | pKi (Cathepsin K [9]) | further results
7 | 8.82 | < 6.00 | – | – | – | – | CC(C)C[C@H](NC(=O)c1cc2ccccc2o1)C(=O)N[C@@H]1C(=O)CN(S(=O)(=O)c2ccccn2)CC[C@H]1C | – | – | –
8 | 7.72 | < 6.00 | – | – | – | – | CC(C)C[C@H](NC(=O)c1cc2ccccc2o1)C(=O)N[C@H]1C(=O)CN(S(=O)(=O)c2ccccn2)CC[C@@H]1C | – | – | –
9 | 7.52 | – | – | – | – | – | CC(C)C[C@H](NC(=O)c1cc2ccccc2o1)C(=O)N[C@@H]1C[C@@H](C)CN(S(=O)(=O)c2ccccn2)CC1=O | 6.52 | < 6.00 | –
10 | 9.85 | – | 7.46 | 0.044 | 49 | 56 | CC(C)C[C@H](NC(=O)c1cc2ccccc2o1)C(=O)N[C@H]1C[C@H](C)CN(S(=O)(=O)c2ccccn2)CC1=O | 8.24 | 7.14 | half-life [2]: 51.6 min; clearance [3]: 34.4 mL/min/kg; Vd [4]: 1.46 L/kg; bioavailability [5]: 26.2%
11 | – | – | 7.20 | 0.03 | 57 | 53 | CC(C)C[C@H](NC(=O)c1cc2ccccc2o1)C(=O)N[C@H]1CCCN(S(=O)(=O)c2ccccn2)CC1=O | – | – | pKi (Cathepsin L2): 8.74; half-life [10]: 36.5 min; clearance [11]: 13.9 mL/min/kg; Vd [12]: 0.72 L/kg; bioavailability [13]: 7.3%
12 | 7.54 | – | – | – | – | – | CC(C)C[C@H](NC(=O)c1cc2ccccc2o1)C(=O)N[C@H]1C[C@@H](C)CN(S(=O)(=O)c2ccccn2)CC1=O | 6.46 | < 6.00 | –
13 | 8.35 | – | – | – | – | – | CC(C)C[C@H](NC(=O)c1cc2ccccc2o1)C(=O)N[C@@H]1C[C@H](C)CN(S(=O)(=O)c2ccccn2)CC1=O | 8.08 | 6.18 | –
